Test results as given in ChEMBL document CHEMBL4325885, “Design, synthesis, and biological evaluation of novel phenol ether derivatives as non-covalent proteasome inhibitors” (Eur J Med Chem, 2019).

Experiments:
[1] = target: T1, Proteasome Macropain subunit MB1 (Homo sapiens, UniProt P28074); assay: Inhibition of human chymotrypsin-like activity of 20S constitutive proteasome using Suc-LLVY-AMC as substrate preincubated for 15 mins followed by substrate addition by fluorescence assay
T1 sequence (P28074 whole entry): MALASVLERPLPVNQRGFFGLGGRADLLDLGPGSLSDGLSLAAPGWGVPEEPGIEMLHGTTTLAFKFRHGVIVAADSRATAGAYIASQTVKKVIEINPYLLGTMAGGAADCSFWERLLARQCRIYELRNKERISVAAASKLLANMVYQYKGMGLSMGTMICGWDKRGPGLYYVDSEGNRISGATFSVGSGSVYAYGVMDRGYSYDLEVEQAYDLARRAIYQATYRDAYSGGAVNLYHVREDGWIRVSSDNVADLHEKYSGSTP

[2] = Stability in human liver microsomes at 1 uM measured after 30 mins in presence of NADPH by LC-MS/MS analysis; format: ADME, Microsome; conditions: 0.5 h
How it was run: (§1)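 Pooled human liver microsomes at 1.0 mg/mL protein in 0.1 M phosphate buffer saline pH 7.4 with 1 mM NADPH, preincubated 5 min at 37 °C. Reaction started by adding test compound at 1 μM, then incubated 0, 10, 20 or 30 min. Compound disappearance monitored.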

[3] = target: T2, Proteasome subunit beta type-8 (Homo sapiens, UniProt P28062); assay: Inhibition of 20S immunoproteasome LMP7 (unknown origin) using Ac-ANW-AMC as substrate preincubated for 15 mins followed by substrate addition by fluorescence assay
T2 sequence (P28062 whole entry): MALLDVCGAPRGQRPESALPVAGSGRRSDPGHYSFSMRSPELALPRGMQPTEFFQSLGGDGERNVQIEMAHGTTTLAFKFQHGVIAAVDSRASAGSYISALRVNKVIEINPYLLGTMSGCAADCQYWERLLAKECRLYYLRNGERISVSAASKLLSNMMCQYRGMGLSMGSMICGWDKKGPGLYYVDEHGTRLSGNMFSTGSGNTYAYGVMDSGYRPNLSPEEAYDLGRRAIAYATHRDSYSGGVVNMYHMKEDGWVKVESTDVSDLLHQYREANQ

[4] = tested on: HepG2; assay: Antiproliferative activity against human HepG2 cells after 72 hrs by MTT assay; format: functional, cell-based; conditions: HepG2, 72 h
How it was run: (§2)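 Cells kept at 37 °C, 5% CO2; HGC27 in RPMI-1640 and HepG2 in IMDM, each with 10% FBS and penicillin/streptomycin. Seeded at 1×10⁵ cells/well, then exposed to graded compound concentrations or 0.2% DMSO for 72 h. MTT (5 mg/mL) added for 4 h, formazan dissolved in DMSO, absorbance read at 570 nm. Inhibition = (A_control − A_sample)/A_control; IC50 from variable-slope sigmoidal fit.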

[5] = tested on: HGC-27; assay: Antiproliferative activity against human HGC27 cells after 72 hrs by MTT assay; format: functional, cell-based; conditions: HGC-27, 72 h; how it was run: as §2
[6] = tested on: RPMI-8226; assay: Antiproliferative activity against human RPMI8226 cells after 72 hrs by MTS/PMS assay; format: functional, cell-based; conditions: RPMI-8226, 72 h
How it was run: (§3)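 Cells kept at 37 °C, 5% CO2; RPMI 8226 and MM.1S in RPMI-1640, MV-4-11 in IMDM, each with 10% FBS and penicillin/streptomycin. Seeding per well: RPMI 8226 5×10³, MM.1S 3×10⁴, MV-4-11 8×10³. Graded compound concentrations or 0.2% DMSO for 72 h. MTS/PMS added for 2-4 h at 37 °C, OD read at 490 nm minus 690 nm background. IC50 from variable-slope sigmoidal fit.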

[7] = tested on: MM1.S; assay: Antiproliferative activity against human MM1S cells after 72 hrs by MTS/PMS assay; format: functional, cell-based; how it was run: as §3
[8] = tested on: MV4-11; assay: Antiproliferative activity against human MV4-11 cells after 72 hrs by MTS/PMS assay; format: functional, cell-based; conditions: MV4-11, 72 h; how it was run: as §3
[9] = target: T3, Proteasome Macropain subunit MB1 (Homo sapiens) (UniProt P28074); assay: Inhibition of human chymotrypsin-like activity of 20S constitutive proteasome at 10 uM using Suc-LLVY-AMC as substrate preincubated for 15 mins followed by substrate addition by fluorescence assay relative to control
T3 sequence (whole entry): T1 sequence (P28074 whole entry)

[10] = Stability in human liver microsomes assessed as drug degradation at 1 uM measured within 30 mins in presence of NADPH by LC-MS/MS analysis; format: ADME, Microsome; conditions: read-out: Drug degradation; how it was run: as §1

Row | Compound | IC50 [1] [nM] | also measured
1 | CCCc1ccc(OCC(=O)N(CC(=O)Nc2ccc(C(F)(F)F)cc2)C(C)C)cc1 | 922 | –
2 | CCOc1ccc(OCC(=O)N(CC(=O)Nc2ccnnc2)C(C)C)cc1 | 259 | –
3 | CCCc1ccc(OCC(=O)N(CC(=O)Nc2nncs2)C(C)C)cc1 | 3860 | –
4 | CCCc1ccc(OCC(=O)N(CC(=O)Nc2cncnc2)C(C)C)cc1 | 280 | –
5 | CCCCc1ccc(OCC(=O)N(CC(=O)Nc2ccnnc2)C(C)C)cc1 | 49 | Stability [2]: Stable; IC50 [3]: > 10000 nM; IC50 [4]: 3910 nM; IC50 [5]: 4620 nM; IC50 [6]: > 20000 nM; IC50 [7]: > 20000 nM; IC50 [8]: > 20000 nM
6 | CCCCCc1ccc(OCC(=O)N(CC(=O)Nc2ccnnc2)C(C)C)cc1 | 64 | –
7 | CCc1ccc(OCC(=O)N(CC(=O)Nc2ccnnc2)C(C)C)cc1 | 243 | –
8 | CCCc1ccc(OCC(=O)N(CC(=O)Nc2nc3ccc(OC)cc3s2)C(C)C)cc1 | 1110 | –
9 | CC(C)Cc1ccc(OCC(=O)N(CC(=O)Nc2ccnnc2)C(C)C)cc1 | 118 | –
10 | Cc1ccc(OCC(=O)N(CC(=O)Nc2ccnnc2)C(C)C)cc1 | 481 | –
11 | CCCc1ccc(OCC(=O)N(CC(=O)Nc2ccccn2)C(C)C)cc1 | 836 | –
12 | CCCc1ccc(OCC(=O)N(CC(=O)Nc2ccc(OC)cc2)C(C)C)cc1 | 952 | –
13 | CCCc1ccc(OCC(=O)N(CC(=O)Nc2cnccn2)C(C)C)cc1 | 395 | –
14 | CCCc1ccc(OCC(=O)N(CC(=O)Nc2ccnnc2)C(C)C)cc1 | 89 | –
15 | COc1ccc(OCC(=O)N(CC(=O)Nc2ccnnc2)C(C)C)cc1 | 579 | –
16 | CCCc1ccc(OCC(=O)N(CC(=O)Nc2ccon2)C(C)C)cc1 | 2010 | –
17 | CCCc1ccc(OCC(=O)N(CC(=O)Nc2cccnc2)C(C)C)cc1 | 1680 | inhibition [9]: 58.2%; Stability [2]: Stable
18 | CCCc1ccc(OCC(=O)N(CCNC(=O)Nc2cccnc2)C(C)C)cc1 | – | inhibition [9]: 13.8%

Row | Compound | IC50 [1] [nM] | also measured
19 | CCCc1ccc(OCC(=O)N(CC(=O)Nc2ccncc2)C(C)C)cc1 | 100 | –
20 | CC(C)N(CC(=O)Nc1ccnnc1)C(=O)COc1ccc(CCO)cc1 | 968 | –
21 | CC(C)N(CC(=O)Nc1ccnnc1)C(=O)COc1ccc(Br)cc1 | 405 | –
22 | CCCc1ccc(OCC(=O)N(CC(=O)Nc2ccc(S(C)(=O)=O)cc2)C(C)C)cc1 | 230 | IC50 [3]: > 10000 nM; IC50 [4]: 2870 nM; IC50 [5]: 2470 nM; IC50 [6]: > 20000 nM; IC50 [7]: > 20000 nM; IC50 [8]: > 20000 nM
23 | COC(=O)Cc1ccc(OCC(=O)N(CC(=O)Nc2ccnnc2)C(C)C)cc1 | 1560 | –
24 | CCCc1ccc(OCC(=O)N(CC(=O)Nc2ccc(OC)c(OC)c2)C(C)C)cc1 | 4730 | –
25 | CCCc1ccc(OCC(=O)N(CC(=O)Nc2ccc3ccccc3c2)C(C)C)cc1 | 5910 | –
26 | CCCc1ccc(OCC(=O)N(CC(=O)NCc2cccnc2)C(C)C)cc1 | – | inhibition [9]: 1.16%
27 | CCCc1ccc(OCC(=O)N(CC(=O)Nc2ccc(F)cc2)C(C)C)cc1 | 1200 | –
28 | CC(C)N(CC(=O)Nc1ccnnc1)C(=O)COc1ccc(C(F)(F)F)cc1 | 952 | –
29 | CCCc1ccc(OCC(=O)N(CCC(=O)NCc2cccnc2)C(C)C)cc1 | – | inhibition [9]: 12.7%
30 | CCCc1ccc(OCC(=O)N(CC(=O)Nc2cccc(OC)c2)C(C)C)cc1 | 2000 | –
31 | CCCc1ccc(OCC(=O)N(CCNC(=O)NCc2cccnc2)C(C)C)cc1 | – | inhibition [9]: 38.7%
32 | CCCc1ccc(OCC(=O)N(Cc2nc(-c3cccnc3)no2)C(C)C)cc1 | 92 | inhibition [9]: 80.2%; metabolised at 0.5 h, 1 µM [10]: > 50%; IC50 [3]: > 10000 nM; IC50 [4]: 2950 nM; IC50 [5]: 3350 nM; IC50 [6]: > 20000 nM; IC50 [7]: > 20000 nM; IC50 [8]: > 20000 nM
33 | CCCc1ccc(OCC(=O)N(CC(=O)Nc2ccc(C#N)cc2)C(C)C)cc1 | 361 | –
34 | CCCc1ccc(OCC(=O)N(CC(=O)Nc2ccccc2OC)C(C)C)cc1 | > 10000 | –
35 | CCCc1ccc(OCC(=O)N(CCNC(=O)c2cccnc2)C(C)C)cc1 | – | inhibition [9]: 30.8%
36 | CCCc1ccc(OCC(=O)N(CCC(=O)Nc2cccnc2)C(C)C)cc1 | – | inhibition [9]: 15.5%
